The target in data set [1] is T1, Acetylcholinesterase (Homo sapiens, UniProt P22303). The data set can be described thus: Reversible inhibition of AChE (unknown origin) assessed as residual activity at 100 times IC50 incubated for 30 mins by dilution method relative to control. The method, boiled down: (§1)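 Samples then diluted 100-fold with substrate, giving final inhibitor levels of 0.1× and 1× IC50. Recovered activity measured relative to control; triplicate.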

The test system of data set [2] is SH-SY5Y. The data set can be described thus: Neuroprotective activity against 6-OHDA-induced cytotoxicity in human SH-SY5Y cells assessed as cell viability at 5 uM incubated for 24 hrs followed by exposure to 6-OHDA by MTT assay relative to control. It is filed as functional. The settings on record: read-out: Activity. The method, boiled down:
(§2)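 SH-SY5Y cells treated with compound (1, 5, 25 μM) and challenged with 6-OHDA; cultured 24 h at 37 °C under humidified 5% CO2. Viability measured by MTT as formazan absorbance at 594 nm and expressed relative to control.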
(In general: Formazan colour is commonly taken as a measure of viable cells.)

In data set [3] the target is T2, Amine oxidase [flavin-containing] A (Homo sapiens, UniProt P21397).
T2 sequence (P21397 whole entry): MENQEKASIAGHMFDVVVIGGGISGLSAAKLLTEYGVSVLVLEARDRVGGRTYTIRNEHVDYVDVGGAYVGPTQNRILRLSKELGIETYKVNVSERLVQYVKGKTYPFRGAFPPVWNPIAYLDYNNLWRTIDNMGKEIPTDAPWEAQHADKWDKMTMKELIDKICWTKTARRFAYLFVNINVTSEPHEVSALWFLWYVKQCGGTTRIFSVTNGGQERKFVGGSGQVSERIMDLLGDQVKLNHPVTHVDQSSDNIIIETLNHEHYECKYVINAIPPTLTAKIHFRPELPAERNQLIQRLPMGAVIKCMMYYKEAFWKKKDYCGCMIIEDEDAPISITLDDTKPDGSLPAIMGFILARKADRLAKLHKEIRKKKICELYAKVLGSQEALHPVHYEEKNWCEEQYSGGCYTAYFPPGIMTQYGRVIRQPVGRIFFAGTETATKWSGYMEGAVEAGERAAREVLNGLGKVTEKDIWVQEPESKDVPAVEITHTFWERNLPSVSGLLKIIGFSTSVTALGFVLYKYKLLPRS
The data set can be described thus: Inhibition of recombinant MAO-A (unknown origin) at 20 uM preincubated for 30 mins followed substrate addition by Amplex Red reagent based fluorescence analysis relative to control. A digest of the protocol:
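Recombinant MAO enzyme preincubated with compound 30 min at 37 °C; substrate, HRP and Amplex Red working solution then added; H2O2 formation read at 37 °C by fluorescence, ex 545/em 590 nm. Screening at 20 μM as % inhibition versus control; IC50 only for compounds above 50% inhibition at 20 μM; triplicate (n = 3).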

Data set [4] deals with SH-SY5Y. The data set can be described thus: Neuroprotective activity against 6-OHDA-induced cytotoxicity in human SH-SY5Y cells assessed as cell viability at 1 uM incubated for 24 hrs followed by exposure to 6-OHDA by MTT assay relative to control. It is filed as functional. The settings on record: read-out: Activity. The method, boiled down: as §2
Data set [5] has as its target T1, Acetylcholinesterase. The data set can be described thus: Reversible inhibition of AChE (unknown origin) assessed as residual activity at 1 times IC50 incubated for 30 mins by dilution method relative to control. The method, boiled down:
as §1

In data set [6] the target is Amyloid-beta precursor protein (Homo sapiens) (UniProt P05067). The data set can be described thus: Inhibition of self-induced amyloid beta (1 to 42 residues) (unknown origin) aggregation at 20 uM incubated at 48 hrs by fluorimetry-based thioflavin T assay. The method, boiled down:
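Aβ1-42 pretreated with HFIP (1 mg mL−1) and dried, then incubated with compound (20 μM) at 37 °C for 24 h; an aliquot transferred and incubated further to 48 h. Glycine–NaOH buffer pH 8.0 with 5 μM ThT added; fluorescence read at 440–485 nm. % inhibition calculated against the Aβ-only control taken as 0%.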

Data set [7] has as its target T3, Amine oxidase [flavin-containing] B (Homo sapiens, UniProt P27338).
T3 sequence (P27338 whole entry): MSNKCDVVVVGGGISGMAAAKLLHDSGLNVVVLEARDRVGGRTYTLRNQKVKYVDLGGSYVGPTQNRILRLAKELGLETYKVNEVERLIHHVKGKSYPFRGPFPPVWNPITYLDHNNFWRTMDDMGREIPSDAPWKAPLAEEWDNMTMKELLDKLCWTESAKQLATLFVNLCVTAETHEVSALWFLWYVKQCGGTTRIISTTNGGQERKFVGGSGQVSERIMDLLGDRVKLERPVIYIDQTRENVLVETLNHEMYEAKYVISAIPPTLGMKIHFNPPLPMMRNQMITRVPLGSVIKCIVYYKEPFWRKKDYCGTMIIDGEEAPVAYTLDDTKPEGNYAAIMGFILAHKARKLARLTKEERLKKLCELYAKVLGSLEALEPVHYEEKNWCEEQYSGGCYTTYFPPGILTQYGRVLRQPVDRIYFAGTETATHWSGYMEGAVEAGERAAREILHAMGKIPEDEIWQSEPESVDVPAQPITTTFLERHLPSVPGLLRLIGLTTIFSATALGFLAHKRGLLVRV
The experiment in a line: Reversible inhibition of MAO-B (unknown origin) assessed as residual activity at 100 times IC50 incubated for 30 mins by dilution method relative to control. The following applies: 0.5 h.

Data set [8] concerns the target T3, Amine oxidase [flavin-containing] B. The experiment in a line: Reversible inhibition of MAO-B (unknown origin) assessed as residual activity at 0.1 times IC50 incubated for 30 mins by dilution method relative to control. The settings on record: 0.5 h.
Data set [9] concerns SH-SY5Y. The data set can be described thus: Cytotoxicity against human SH-SY5Y cells assessed as cell viability at 1 uM by MTT assay relative to control. It is filed as functional. The settings on record: read-out: Activity. The method, boiled down:
(§3)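 SH-SY5Y cells (DMEM/F-12 with 10% FBS, 1% horse serum, 1% penicillin) preincubated 24 h with compound at 1, 5 or 25 μM; MTT converted to formazan, solubilised in DMSO, absorbance read at 595 nm; viability expressed as percentage of untreated control.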

In data set [10] the target is Cholinesterase (Homo sapiens, UniProt P06276). The experiment in a line: Inhibition of recombinant BuChE (unknown origin) using BTCI as substrate at 20 uM preincubated for 30 mins followed by substrate addition by TECAN multiplate reader analysis relative to control. The method, boiled down: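 Ellman method as for AChE, using butyrylcholinesterase with BTCI as substrate. Enzyme and compound preincubated 30 min at 37 °C in a CO2 incubator, then DTNB and BTCI added; absorbance read at 417 nm. Screening at 20 μM as % inhibition; IC50 for compounds exceeding 50% inhibition at 20 μM. Triplicate.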

Data set [11] has as its system SH-SY5Y. The experiment in a line: Cytotoxicity against human SH-SY5Y cells assessed as cell viability at 25 uM by MTT assay relative to control. It is filed as functional. The following applies: read-out: Activity. A digest of the protocol: as §3

In general, inhibition refers to the share of the control response that was lost under treatment.

T1 sequence (P22303 whole entry): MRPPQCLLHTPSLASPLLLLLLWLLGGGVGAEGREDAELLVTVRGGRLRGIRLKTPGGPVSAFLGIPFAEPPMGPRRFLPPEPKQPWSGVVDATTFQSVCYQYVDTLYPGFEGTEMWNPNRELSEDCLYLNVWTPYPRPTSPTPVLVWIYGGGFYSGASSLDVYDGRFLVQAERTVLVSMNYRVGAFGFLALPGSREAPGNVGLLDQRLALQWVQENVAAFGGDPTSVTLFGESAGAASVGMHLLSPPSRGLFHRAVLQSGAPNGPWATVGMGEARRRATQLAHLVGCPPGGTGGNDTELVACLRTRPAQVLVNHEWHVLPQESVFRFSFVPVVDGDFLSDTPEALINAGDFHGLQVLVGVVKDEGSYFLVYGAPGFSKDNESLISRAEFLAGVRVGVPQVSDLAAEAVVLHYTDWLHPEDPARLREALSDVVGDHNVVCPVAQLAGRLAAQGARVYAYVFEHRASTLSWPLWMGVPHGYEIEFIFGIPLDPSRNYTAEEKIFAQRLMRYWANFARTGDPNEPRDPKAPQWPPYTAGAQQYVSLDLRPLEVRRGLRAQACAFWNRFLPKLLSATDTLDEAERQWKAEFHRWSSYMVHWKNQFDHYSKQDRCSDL
Cholinesterase, sequence (P06276 whole entry): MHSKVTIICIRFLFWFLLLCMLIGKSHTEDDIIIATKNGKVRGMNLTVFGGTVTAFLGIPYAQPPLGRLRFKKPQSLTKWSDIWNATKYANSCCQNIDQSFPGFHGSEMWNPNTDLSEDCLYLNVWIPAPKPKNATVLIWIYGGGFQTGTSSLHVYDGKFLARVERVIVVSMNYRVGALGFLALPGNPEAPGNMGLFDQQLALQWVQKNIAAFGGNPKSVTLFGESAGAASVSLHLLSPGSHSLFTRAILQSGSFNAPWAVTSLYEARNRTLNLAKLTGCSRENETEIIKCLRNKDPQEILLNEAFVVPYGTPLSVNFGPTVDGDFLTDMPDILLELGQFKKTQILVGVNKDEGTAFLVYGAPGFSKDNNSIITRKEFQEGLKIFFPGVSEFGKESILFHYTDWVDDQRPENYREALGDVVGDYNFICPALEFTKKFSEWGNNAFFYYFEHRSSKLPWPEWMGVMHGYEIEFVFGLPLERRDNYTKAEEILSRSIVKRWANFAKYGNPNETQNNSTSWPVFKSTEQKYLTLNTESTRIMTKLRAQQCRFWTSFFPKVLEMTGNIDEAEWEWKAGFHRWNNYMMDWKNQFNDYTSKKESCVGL
Amyloid-beta precursor protein (Homo sapiens), sequence (P05067 whole entry, the tested form may be a part): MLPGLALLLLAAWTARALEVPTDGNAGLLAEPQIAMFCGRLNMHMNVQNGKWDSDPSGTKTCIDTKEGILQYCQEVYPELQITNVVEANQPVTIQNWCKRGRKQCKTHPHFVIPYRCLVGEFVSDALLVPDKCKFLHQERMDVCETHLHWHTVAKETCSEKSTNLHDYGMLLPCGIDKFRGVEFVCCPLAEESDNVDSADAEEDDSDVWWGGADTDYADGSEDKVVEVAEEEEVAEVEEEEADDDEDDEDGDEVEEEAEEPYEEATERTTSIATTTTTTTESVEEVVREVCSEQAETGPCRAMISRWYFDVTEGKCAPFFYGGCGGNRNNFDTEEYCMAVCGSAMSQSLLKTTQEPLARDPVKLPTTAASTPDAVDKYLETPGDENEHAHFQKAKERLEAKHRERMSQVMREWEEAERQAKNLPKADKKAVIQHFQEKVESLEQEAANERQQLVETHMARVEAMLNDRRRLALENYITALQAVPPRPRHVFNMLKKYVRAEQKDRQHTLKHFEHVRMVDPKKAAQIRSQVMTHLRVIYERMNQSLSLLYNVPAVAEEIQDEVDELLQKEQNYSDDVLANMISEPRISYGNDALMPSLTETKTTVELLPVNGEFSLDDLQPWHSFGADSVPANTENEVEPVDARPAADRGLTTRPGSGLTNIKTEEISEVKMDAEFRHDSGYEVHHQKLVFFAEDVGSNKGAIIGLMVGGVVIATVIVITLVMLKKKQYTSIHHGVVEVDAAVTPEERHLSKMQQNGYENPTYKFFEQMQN

As to `C#CCCCOc1ccc(-c2cc(=O)c3ccccc3o2)cc1CN1CCCCC1`, the Activity came out at 17.7% in data set [1], 44.9% in data set [5], 15% in [7] and 71.4% in data set [8]. Further, in data set [2], the viability at 5 µM worked out at 42.9%. In data set [3], the inhibition at 20 µM was 0.23%. The results for the viability at 1 µM in data set [4] and in [9] were 55.1% and 99.6%, respectively. For the same compound, the inhibition stood at 32.2% in data set [6] and 87.9% in [10]. In data set [11], the viability at 25 µM amounted to 88.3%.
